Measured values published in ChEMBL document CHEMBL1240409, “Design, synthesis and evaluation of (E)-alpha-benzylthio chalcones as novel inhibitors of BCR-ABL kinase” (Bioorg Med Chem, 2010).

What was measured:
DU-145 = assay: Growth inhibition of human DU145 cells after 96 hrs by trypan blue exclusion assay; assay type: functional; conditions: DU-145, 96 h
K562 = assay: Growth inhibition of human K562 cells expressing p210Bcr/Abl after 96 hrs by trypan blue exclusion assay; assay type: functional, cell-based; conditions: K562, 96 h
Procedure, shortened: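 K562 cells were kept in RPMI with 10% FBS and penicillin–streptomycin at 37 °C under 5% CO2. Cells were seeded at 1 × 10^5 cells/mL with a range of compound concentrations, using DMSO as the negative control. After 96 h, viability was counted by Trypan blue exclusion and expressed as percent of DMSO control to derive GI50.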

Structure (SMILES) | GI50 (DU-145) [µM] | GI50 (K562) [µM]
CCOc1ccc(/C=C(/Sc2ccc(C)cc2)C(=O)c2ccc(Cl)cc2)cc1OC | 25 | 10
O=C(/C(=C\c1ccc(Br)cc1)Sc1ccc(Br)cc1)c1ccc(Br)cc1 | 1 | 2.5
O=C(O)c1cc(/C=C(/Sc2ccc(Br)cc2)C(=O)c2c(F)c(F)c(F)c(F)c2F)ccc1O | 25 | 25
COc1cc(OC)c(/C=C(/SCc2ccc(F)cc2)C(=O)c2ccc(Cl)cc2)c(OC)c1 | 10 | 10
O=C(O)c1ccc(/C=C(/SCc2ccc(Cl)cc2)C(=O)c2ccc(C(=O)O)cc2)cc1 | > 100 | > 100
O=C(/C(=C\c1ccc(O)c([N+](=O)[O-])c1)SCc1ccc(Br)cc1)c1ccc(Cl)cc1Cl | 10 | 1
O=C(/C(=C\c1ccc(O)c([N+](=O)[O-])c1)Sc1ccccc1Br)c1ccc(Cl)cc1 | 25 | 10
CN(C)c1ccc(/C=C(\C(=O)c2ccc(Cl)cc2)S(=O)(=O)c2ccc(Br)cc2)cc1 | > 100 | 50
O=C(/C(=C\c1ccc(Cl)cc1)S(=O)(=O)c1ccc(Br)cc1)c1ccc(Br)cc1 | 50 | 50
COc1ccccc1/C=C(/Sc1ccc(C)cc1)C(=O)c1ccc(Br)cc1 | 9 | 1
CC(=O)Nc1ccc(/C=C(/SCc2ccc(F)cc2)C(=O)c2ccc(C(=O)O)cc2)cc1[N+](=O)[O-] | 10 | 1
COc1ccc(C(=O)/C(=C\c2ccc(O)c([N+](=O)[O-])c2)SCc2ccc(Br)cc2)cc1 | 10 | 10
COc1cc(/C=C(/Sc2ccc(Br)cc2)C(=O)c2ccc(Br)cc2)ccc1O | 1 | 1
Cc1ccc(S/C(=C/c2sccc2C)C(=O)c2ccc(Cl)cc2)cc1 | 50 | 50
O=C(/C(=C\c1ccc(Cl)cc1Cl)S(=O)(=O)c1ccc(Br)cc1)c1ccc(Cl)cc1 | 50 | 25
O=C(/C(=C\c1ccc(Cl)cc1)Sc1ccc(Cl)cc1)c1ccc(Cl)cc1 | 1 | 1
CCOc1ccc(/C=C(\C(=O)c2ccc(Br)cc2)S(=O)(=O)c2ccc(C)cc2)cc1OC | 1 | 1
Cc1ccsc1/C=C(/SCc1ccccc1F)C(=O)c1ccc(Cl)cc1 | 50 | 50
COc1cc(OC)c(/C=C(\C(=O)c2ccc(Br)cc2)S(=O)(=O)c2ccc(C)cc2)c(OC)c1 | > 100 | > 100

Structure (SMILES) | GI50 (DU-145) [µM] | GI50 (K562) [µM]
COc1cc(OC)c(/C=C(\C(=O)c2ccc(Cl)cc2)S(=O)(=O)c2ccc(C)cc2)c(OC)c1 | 25 | 10
COc1ccc(/C=C(/Sc2ccc(C)cc2)C(=O)c2ccc(Br)cc2)cc1 | 50 | 10
O=C(/C(=C\c1ccc(OCc2ccccc2)cc1)SCc1cccc(Cl)c1)c1ccc(Br)cc1 | 1 | 1
O=C(/C(=C\c1ccc(F)c([N+](=O)[O-])c1)S(=O)(=O)c1ccc(Br)cc1)c1ccc(Br)cc1 | 25 | 10
CCOc1ccc(/C=C(/SCc2ccc(Cl)c(Cl)c2)C(=O)c2ccc(Cl)cc2)cc1OC | 25 | 1
COc1ccccc1/C=C(/Sc1ccc(Br)cc1)C(=O)c1ccc(Cl)cc1 | 10 | 10
CCOc1ccc(/C=C(\C(=O)c2ccc(Br)cc2)S(=O)(=O)c2ccc(Br)cc2)cc1OC | 1 | 1
COc1cc(OC)c(C=C(C(=O)c2ccc(Cl)cc2)S(=O)(=O)Cc2ccccc2Cl)c(OC)c1 | > 100 | 25
O=C(C(=Cc1ccc(Br)cc1)S(=O)(=O)Cc1ccc(I)cc1)c1ccc(I)cc1 | 20 | 20
Cc1ccc(C)c(/C=C(/SCc2ccc(Cl)cc2)C(=O)c2ccc(Cl)cc2)c1 | 10 | 10
CC(=O)Oc1ccc(/C=C(\C(=O)c2ccc(Cl)cc2)S(=O)(=O)c2ccc(C)cc2)cc1 | 25 | 10
COc1ccccc1/C=C(\C(=O)c1ccc(Cl)cc1)S(=O)(=O)c1ccc(C)cc1 | 1 | 1
O=C(/C(=C\c1ccc(O)cc1O)S(=O)(=O)c1ccccc1Br)c1ccc(Br)cc1 | > 100 | 50
Cc1ccc(S(=O)(=O)/C(=C/c2ccc(Cl)cc2)C(=O)c2ccc(Cl)cc2)cc1 | 1 | 1
O=C(/C(=C\c1ccc([N+](=O)[O-])c(O)c1)S(=O)(=O)c1ccc(Br)cc1)c1c(F)c(F)c(F)c(F)c1F | 1 | 1
O=C(/C(=C\c1c[nH]c2ccccc12)Sc1ccc(Br)cc1)c1ccc(Br)cc1 | 1 | 1
O=C(/C(=C\c1ccc(OC(F)(F)F)cc1)Sc1ccc(Br)cc1)c1ccc(Br)cc1 | 10 | 1
Cc1ccc(S(=O)(=O)/C(=C/c2ccc(N(C)C)cc2)C(=O)c2ccc(Cl)cc2)cc1 | > 100 | > 100
Cc1ccc(S(=O)(=O)/C(=C/c2c(O)cc(O)cc2O)C(=O)c2ccc(Cl)cc2)cc1 | > 100 | > 100

Structure (SMILES) | GI50 (DU-145) [µM] | GI50 (K562) [µM]
Cc1ccc(S/C(=C/c2cc([N+](=O)[O-])ccc2F)C(=O)c2ccc(Cl)cc2)cc1 | 10 | 1
COc1ccccc1/C=C(/SCc1ccc(F)cc1)C(=O)c1ccc(Cl)cc1 | 10 | 1
COc1ccc(C(=O)/C(=C\c2c(OC)cc(OC)cc2OC)Sc2ccc(F)cc2)cc1 | 50 | 50
O=C(/C(=C\c1ccccc1O)Sc1ccccc1Br)c1ccc(Br)cc1 | 50 | 50
O=C(/C(=C\c1ccc(O)c([N+](=O)[O-])c1)SCc1ccc(Br)cc1)c1ccc(O)cc1O | > 100 | 50
COc1cc(/C=C(/Sc2ccc(Br)cc2)C(=O)c2ccc(Br)cc2)ccc1F | 10 | 1
Cc1ccc(S/C(=C/c2ccc(Oc3ccccc3)cc2)C(=O)c2ccc(Br)cc2)cc1 | 1 | > 100
O=C(/C(=C/c1ccc(Cl)cc1)Cc1ccc(Cl)c(Cl)c1)c1ccc(Cl)cc1Cl | 1 | 1
CSc1ccc(/C=C(/SCc2ccc(Cl)cc2)C(=O)c2ccc(C(=O)O)cc2)cc1 | > 100 | > 100
Cc1ccc(S/C(=C/c2ccc(O)c([N+](=O)[O-])c2)C(=O)c2ccc(Cl)cc2)cc1 | 10 | 25
Cc1ccc(S(=O)(=O)/C(=C/c2c[nH]c3ccc(Cl)cc23)C(=O)c2ccc(Br)cc2)cc1 | 10 | 10
COc1ccc(S(=O)(=O)/C(=C/c2ccccc2OCc2ccccc2)C(=O)c2ccc(Cl)cc2)cc1 | 1 | 1
O=C(/C(=C\c1ccccc1OCc1ccccc1)Sc1ccc(Br)cc1)c1ccc(Cl)cc1 | 10 | 10
O=C(/C(=C\c1ccc(F)c([N+](=O)[O-])c1)Sc1ccc(Cl)cc1)c1ccc(Cl)cc1 | – | 10
O=C(/C(=C\c1ccc(F)c([N+](=O)[O-])c1)SCc1ccc(Br)cc1)c1ccc(C(F)(F)F)cc1 | – | 1
COc1cccc(OC)c1/C=C(\C(=O)c1ccc(Br)cc1)S(=O)(=O)c1ccc(Br)cc1 | 10 | –
COc1ccc(/C=C(/SCc2ccc(Cl)cc2)C(=O)c2ccc(Cl)cc2)cc1O | – | 1
O=C(/C(=C\c1ccc(F)cc1)Sc1ccc(Br)cc1)c1ccc(Br)cc1 | – | 1
